Test results reported in ChEMBL document CHEMBL4390639, “Design, Synthesis, and Biological Evaluation of Novel Allosteric Protein Disulfide Isomerase Inhibitors” (J Med Chem, 2019).
Activity calls are given as the source filed them. The rule behind the calls is not given here.

Legend:
[1] = target: Eukaryotic translation initiation factor 2 subunit 1 (Homo sapiens) (UniProt P05198); assay: Induction of EIF2alpha phosphorylation in human A172 cells at 10 ug/ml measured after 2 hrs by Western blot analysis; type: cell-based
Sequence of Eukaryotic translation initiation factor 2 subunit 1 (Homo sapiens) (P05198 whole entry): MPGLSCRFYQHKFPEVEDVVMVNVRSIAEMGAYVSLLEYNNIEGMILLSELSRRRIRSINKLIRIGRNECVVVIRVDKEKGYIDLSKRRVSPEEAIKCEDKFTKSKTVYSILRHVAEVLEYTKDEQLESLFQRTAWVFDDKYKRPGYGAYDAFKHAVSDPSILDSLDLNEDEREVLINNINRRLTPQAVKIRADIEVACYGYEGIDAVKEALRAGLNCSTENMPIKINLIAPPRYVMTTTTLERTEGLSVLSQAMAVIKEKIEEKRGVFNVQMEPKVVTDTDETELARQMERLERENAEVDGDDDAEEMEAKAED

[2] = target: Eukaryotic translation initiation factor 2 subunit 1 (Homo sapiens) (UniProt P05198); assay: Induction of EIF2alpha phosphorylation in human U87MG cells at 10 ug/ml measured after 2 hrs by Western blot analysis; type: cell-based
Procedure, shortened: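 U87MG cells (0.5 x 10^6 per well) exposed to tunicamycin at 10 µg/mL for 2 h. Cells lysed by sonication in Tris/NaCl/Triton X-100/SDS buffer, pH 7.4, and cleared at 13,500×g, 4 °C. Protein was measured by BCA, and 30 µg was run on 10% acrylamide gels and transferred to PVDF. Antibody signal was read by fluorescence imaging.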

U-87 MG [3] = assay: Inhibition of colony formation in human U87MG cells assessed as combination index at 1 to 30 uM measured after 24 hrs in presence of arsenic trioxide by crystal violet staining based assay; type: functional, U-87MG ATCC
[4] = target: T1, Protein disulfide-isomerase (Homo sapiens, UniProt P07237); assay: Inhibition of recombinant human N-terminal His-tagged PDI expressed in Escherichia coli BL21 (DE3) pLysS assessed as reduction in enzyme-mediated bovine insulin aggregation
Target sequence in this assay (P07237 whole entry): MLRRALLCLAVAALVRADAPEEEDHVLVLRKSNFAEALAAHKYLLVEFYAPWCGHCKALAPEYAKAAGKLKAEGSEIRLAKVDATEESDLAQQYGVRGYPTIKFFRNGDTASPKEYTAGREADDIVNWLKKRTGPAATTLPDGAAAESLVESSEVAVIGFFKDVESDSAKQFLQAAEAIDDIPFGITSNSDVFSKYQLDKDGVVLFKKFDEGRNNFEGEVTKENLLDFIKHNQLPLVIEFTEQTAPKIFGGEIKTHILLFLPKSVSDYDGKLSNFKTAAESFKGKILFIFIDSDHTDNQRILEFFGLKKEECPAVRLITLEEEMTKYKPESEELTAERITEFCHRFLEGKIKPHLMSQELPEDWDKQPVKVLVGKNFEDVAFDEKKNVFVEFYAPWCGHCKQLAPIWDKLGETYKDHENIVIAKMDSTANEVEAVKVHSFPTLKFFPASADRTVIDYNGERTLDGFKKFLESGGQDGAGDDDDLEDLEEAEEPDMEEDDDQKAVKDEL

[5] = Cytotoxicity against human NU04 cells assessed as inhibition of cell growth measured after 72 hrs by MTT assay; type: functional, cell-based; conditions: Homo sapiens, 72 h; read-out: IC50
Procedure, shortened: (§1)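 A172 and NU04 cells were seeded at 4000 cells/well and U87MG at 5000 cells/well, incubated overnight at 37 °C, 5% CO2, then exposed to compound or vehicle for 72 h. MTT (3 mg/mL) was added for 4 h, formazan was dissolved in DMSO, and absorbance was read at 570 nm. IC50 came from nonlinear regression; mean ± SD of at least three experiments.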

U-87 MG [6] = assay: Cytotoxicity against human U87MG cells assessed as inhibition of cell proliferation at <IC50 treated for 24 hrs, measured after 10 days by colony formation assay relative to control
A 172 [7] = assay: Cytotoxicity against human A172 cells assessed as inhibition of cell growth measured after 72 hrs by MTT assay; type: functional, cell-based; conditions: Homo sapiens, A 172, 72 h; read-out: IC50; procedure, shortened: as §1
U-87 MG [8] = assay: Cytotoxicity against human U87MG cells assessed as inhibition of cell growth measured after 72 hrs by MTT assay; type: functional, cell-based, U-87MG ATCC; conditions: Homo sapiens, U-87 MG, 72 h; read-out: IC50; procedure, shortened: as §1
[9] = target: T1, Protein disulfide-isomerase; assay: Inhibition of recombinant human N-terminal His-tagged PDI expressed in Escherichia coli BL21 (DE3) pLysS at 100 uM measured after 1 hr by ANS dye based fluorescence spectra analysis
Procedure, shortened: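 ANS spectral scan: PDI incubated with 100 μM compounds or matching DMSO in TBS for 1 h at 37 °C. ANS then added and incubated 20 min at 25 °C in the dark. Fluorescence spectrum recorded with excitation 370 nm, emission 400–700 nm.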
Target sequence in this assay (P07237 18-508 limits assumed): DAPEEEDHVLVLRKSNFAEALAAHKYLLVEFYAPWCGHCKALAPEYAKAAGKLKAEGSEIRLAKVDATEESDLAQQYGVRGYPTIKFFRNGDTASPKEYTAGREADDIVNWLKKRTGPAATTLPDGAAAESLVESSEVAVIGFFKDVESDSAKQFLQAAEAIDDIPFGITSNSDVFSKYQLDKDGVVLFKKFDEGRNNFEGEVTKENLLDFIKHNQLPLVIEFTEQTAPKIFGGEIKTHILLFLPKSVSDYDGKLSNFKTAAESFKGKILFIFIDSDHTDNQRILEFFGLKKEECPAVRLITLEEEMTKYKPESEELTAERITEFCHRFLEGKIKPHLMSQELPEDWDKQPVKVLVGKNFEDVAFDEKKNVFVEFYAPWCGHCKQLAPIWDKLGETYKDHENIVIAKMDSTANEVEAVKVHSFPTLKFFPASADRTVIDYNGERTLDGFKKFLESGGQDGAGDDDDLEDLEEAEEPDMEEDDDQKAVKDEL

[10] = target: T1, Protein disulfide-isomerase; assay: Binding affinity to recombinant human N-terminal His-tagged PDI expressed in Escherichia coli BL21 (DE3) pLysS assessed as change in melting temperature at 100 uM by ROX dye based thermal shift assay
Procedure, shortened: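 Purified wild-type, C53S/C397S or H256A PDI at 0.5 mg/mL in 50 mM Tris, pH 7.0, with or without 100 μM compound, was mixed with ROX dye in a 20 µL well. DMSO (5% in buffer) was the control. Samples were heated 25–99 °C at 1 °C/min, and the Boltzmann melting temperature shift versus DMSO was reported. Mean ± SD of three experiments.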
Target sequence in this assay (P07237 18-508 limits assumed): as above

A 172 [11] = assay: Induction of morphological changes in human A172 cells at 40 uM measured after 48 hrs by Giemsa-staining based microscopic analysis; type: functional, cell-based
U-87 MG [12] = assay: Cytotoxicity against human U87MG cells assessed as inhibition of cell proliferation at <IC50 measured after 72 hrs by MTT assay relative to control; type: functional, U-87MG ATCC

CCCCCCCCCCCCC/C=C/C(=O)N[C@H]1[C@H](O[C@H]2O[C@H](CO)[C@@H](O)[C@H](O)[C@H]2NC(C)=O)O[C@H](C[C@@H](O)[C@H]2O[C@@H](n3ccc(=O)[nH]c3=O)[C@H](O)[C@@H]2O)[C@H](O)[C@@H]1O
Activity [1]: Active | Activity [2]: Active

N#Cc1cccc(/C=C/C(=O)c2ccc(S(N)(=O)=O)cc2)c1
CI (U-87 MG [3]): <1 | IC50 [4]: 6.64 µM

N#Cc1cccc(/C=C/C(=O)c2ccc(F)c(O)c2)c1
IC50 [5]: 10.6 µM | inhibition (INH) (U-87 MG [6]): >50% | IC50 (A 172 [7]): 16.8 µM | IC50 (U-87 MG [8]): 22.9 µM | IC50 [4]: 1.15 µM

COc1ccc(C(=O)/C=C/c2cccc(C#N)c2)cc1
inhibition [9]: inactive | IC50 [4]: > 500 µM | ΔTm [10]: -0.24 °C | Activity (A 172 [11]): inactive

CCN(CC)S(=O)(=O)c1ccc(C(=O)/C=C/c2cccc(C#N)c2)cc1
IC50 [5]: 19.9 µM | inhibition (INH) (U-87 MG [12]): >50% | IC50 (A 172 [7]): 26.4 µM | IC50 (U-87 MG [8]): 17.7 µM | CI (U-87 MG [3]): <1 | IC50 [4]: 1.23 µM
